Compound activity from PubChem.
KCNK3 block – human KCNK3 channel inhibition, primary screen; O14649; CHO-KCNK3 thallium flux, FluxOR fluorescence; stronger effect = lower value; B-score at 10 µM; hit rate 0.84% among 340,000;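 active = B-score under library mean minus 4 SD, starting fluorescence ratio at most library mean plus 5 SD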;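 also: more negative B-score means stronger inhibition of thallium flux through KCNK3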
KCNK9 inh – blocks the human KCNK9 two-pore domain potassium channel; Q9NPC2; HEK293 KCNK9, FluxOR thallium flux fluorescence; stronger effect = lower value; B-score at 10 µM; hit rate 1.2% among 310,000; AID 488922;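 active = ratio B-score over 3 SD below the library mean, with starting fluorescence within 5 SD of its mean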;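 also: negative B-score means less thallium flux so channel inhibition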
Target sequence (Q9NPC2 whole entry, looked up, the tested form may be a part): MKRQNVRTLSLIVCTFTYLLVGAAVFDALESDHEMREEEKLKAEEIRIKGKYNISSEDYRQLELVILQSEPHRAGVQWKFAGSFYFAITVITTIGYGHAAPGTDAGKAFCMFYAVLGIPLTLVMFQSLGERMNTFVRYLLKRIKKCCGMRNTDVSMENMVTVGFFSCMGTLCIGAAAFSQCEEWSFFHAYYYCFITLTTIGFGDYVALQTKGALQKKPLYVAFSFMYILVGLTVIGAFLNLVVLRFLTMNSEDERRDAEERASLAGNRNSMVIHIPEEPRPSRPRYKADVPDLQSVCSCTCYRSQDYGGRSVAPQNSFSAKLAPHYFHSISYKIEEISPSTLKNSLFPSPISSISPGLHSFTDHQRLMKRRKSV
KCNQ1 inh – inhibitors of human KCNQ1 potassium channel. P51787. hit rate 1.3% among 310,000. CHO-K1 KCNQ1, FluxOR thallium flux fluorescence; stronger effect = higher value. AID 2642. B-score at 10 µM;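 active = compounds whose thallium flux B-score, printed positive for inhibition, exceeds three library SD while starting fluorescence stays within three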;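 also: channel opened by potassium depolarization with thallium stimulus after 20 min compound exposure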
hERG protect – hERG (human) protection from proarrhythmic block. CHO-hERG, FluxOR thallium flux, dofetilide IC70 present. activation (rescue from dofetilide block), less the hit threshold, % at 10 µM. hit rate 0.51% among 310,000. AID 1511;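 active = activation above the mean of controls blocked by dofetilide plus 5 SD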;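 also: thallium influx through hERG after potassium depolarization seen as dye fluorescence rise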
KCNQ1 act – potentiates or activates the human KCNQ1 potassium channel; B-score at 10 µM; hit rate 0.35% among 310,000; CHO-K1 KCNQ1, thallium flux FluxOR fluorescence; stronger effect = higher value; P51787;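 active = fluorescence ratio B-score, a plate-corrected score, at least three library SD, with initial intensity B-score within 5 SD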
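assay system = KCNQ1-transfected CHO-K1 cells | medium = assay buffer with matched DMSO | probe or stimulus = depolarizing K+/Tl+ stimulus, K2SO4 and Tl2SO4 each 12.5 mM in 5x stock | dosing = single dose | incubation = dye 90 min, compound 20 min, room temperature | detection = kinetic FluxOR fluorescence, 10 s baseline plus 110 s post-stimulus | evaluation = ratio B score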
KCNK9 block conf – confirmation of human KCNK9 potassium channel inhibitors. hit rate 43% among 4,900. HEK293 KCNK9 cells, FluxOR thallium flux fluorescence. inhibition, % at 10 µM. shares compounds with KCNK9 inh;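 active = thallium signal inhibited by more than 5 SD of the compound-free buffer control wells, on both duplicate plates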
Kir21 sel – tests whether KCNK9 modulators also affect mouse Kir2.1 | shares compounds with KCNK9 inh | Kir2.1 cells, FluxOR thallium flux fluorescence | inhibition, % at 10 µM | hit rate 4% among 4,900;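 active = thallium signal drop more than 5 SD beyond the mean of the no-compound control wells, seen in both duplicate plates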;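 also: signal is fluorescence rise after thallium addition divided by baseline fluorescence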
KCNK9 uninduced – second counter-screen for KCNK9 modulators: effect in non-induced cells. shares compounds with KCNK9 inh. non-induced KCNK9-HEK293, FluxOR thallium flux. inhibition, % at 10 µM. hit rate 40% among 4,900. AID 492997;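 active = thallium signal drop beyond 5 SD of the untreated control mean, on both duplicate plates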
Hits are given with their value; i = inactive; nt = no result given. Shown are actives, neighbours in structure and some others; about 3.1% of the full set was active somewhere.

SMILES	KCNK3 block	KCNK9 inh	KCNQ1 inh	hERG protect	KCNQ1 act	KCNK9 block conf	Kir21 sel	KCNK9 uninduced
CN1CCN(c2ccccc2NC(=O)c2ccc(F)cc2)CC1	i	i	i	i	i	nt	nt	nt
Cc1noc(NS(=O)(=O)c2ccc(NC(=O)c3ccccc3NS(=O)(=O)c3ccc(F)c(F)c3)cc2)c1C	i	nt	nt	nt	nt	nt	nt	nt
COc1ccc(COc2ccc(S(=O)(=O)N3CCCC3)cc2C(N)=O)cc1F	i	i	i	i	i	nt	nt	nt
Cc1c(N=N/C(C(=O)Nc2ccccc2)=C(/O)c2ccccc2)c(=O)n(-c2ccccc2)n1C	i	-9.1	9	i	i	i	i	46%
Cc1nn(C)cc1S(=O)(=O)Nc1ccc(F)c(F)c1	i	i	i	i	i	nt	nt	nt
O=C(NNc1ccccc1C(F)(F)F)c1sccc1Br	i	-8.7	i	i	i	44%	i	i
Cc1ccccc1NC(=O)Cc1nc(COC(=O)c2cc(Cl)ccc2O)cs1	i	i	i	i	i	nt	nt	nt
CCCCN(C(=O)c1cccc2c(=O)c(C)c(-c3ccccc3)oc12)c1ccccc1	i	-10	i	i	i	40%	i	34%
COc1ccc(-n2c(Cc3cccn3C)nnc2SCC(=O)Nc2cccc(Cl)c2)cc1	i	i	i	i	i	i	i	i
Cc1ccc(C(=O)NCCc2cccc(Cl)c2)cc1[N+](=O)[O-]	i	i	i	i	i	i	i	i
CC(C)(C)n1nnnc1C(c1cccs1)N1CCCc2ccccc21 (stereo unspecified)	i	-9.88	i	i	i	i	i	i
CCOc1cc(/C=N/Nc2cccc(C(=O)O)c2)ccc1OC(=O)c1ccccc1	i	i	i	i	i	i	i	i
CN(C)CCOc1cc(Cl)cc(Cl)c1	i	i	i	i	i	nt	nt	nt
CCCNC(=O)c1onc(CSc2ccc(Cl)cc2)c1C(=O)NCCC(C)C	i	i	i	i	i	i	i	i
Cc1ccsc1C(=O)N(C)CC(=O)Nc1ccccc1Br	i	nt	nt	nt	nt	nt	nt	nt
CCOC(=O)N1CCN(Cc2cc(=O)oc3ccc4ccccc4c23)CC1	i	i	i	i	i	nt	nt	nt
CC(C)(C)OC(=O)N1CCN(c2ccc(CNC(=O)c3ccc(Cl)cc3)cc2)CC1	i	i	i	i	i	i	i	i
CCCCn1nc(NC(=O)CC)c2cc3cc(OC)ccc3nc21	i	i	i	i	i	nt	nt	nt
C/C(=N\NC(=S)NCCc1ccccc1)c1ccc(C)cc1	i	i	i	i	i	i	i	i
Cc1cc(C(F)F)n2nc(C(=O)Nc3cccc(S(=O)(=O)N4CCOCC4)c3)nc2n1	i	i	i	i	i	nt	nt	nt
CCOc1ccc(-c2nc(C#N)c(N3CCCCCC3)o2)cc1	i	-8.6	i	i	i	50%	i	40%
O=C1c2ccccc2[C@@H]2C[C@@H](O)[C@H](Nc3cccc4ccccc34)CCN12	i	nt	nt	nt	nt	nt	nt	nt
CCOc1ccc2[nH]c(=O)c(CN(CCc3ccccc3)C(=O)N3CCCC3)cc2c1	i	i	i	i	i	i	i	i
C=CCNC(=O)c1c(CSc2ccc(Cl)cc2)noc1C(=O)NCc1ccccc1	i	i	i	i	i	i	i	i
COc1cccc(NC(=O)CN(C)C(=O)Cc2c(C)nc3ccccc3c2C)c1	i	nt	nt	nt	nt	nt	nt	nt
COc1cccc2cc(C(C)N(CCCN3CCOCC3)C(=S)Nc3c(C)cccc3C)oc12 (stereo unspecified)	i	i	i	i	i	nt	nt	nt
CCN1CC2=C(OC(N)=C(C#N)C2c2cccs2)/C(=C/c2cccs2)C1 (stereo unspecified)	i	-8.9	i	i	i	35%	i	31%
O=C(Nc1cccc(C(=O)O)c1)/C(=C\c1ccccc1Cl)NC(=O)c1ccco1	i	i	i	i	i	nt	nt	nt
O=C(Nc1ccccc1C(F)(F)F)c1ccsc1	i	i	i	i	i	nt	nt	nt
